Data as given in ChEMBL document CHEMBL1123945, “Dimethylsulfonium and thiolanium analogues of the muscarinic agent oxotremorine” (J Med Chem, 1988).

Molecular target: T1, Muscarinic acetylcholine receptor (Rattus norvegicus) (UniProt P08482+P08483+P08485+P08911+P10980)
Assay: High affinity dissociation constant to Muscarinic acetylcholine receptor in rat cerebral cortex
Format: tissue-based
Settings: not given

Compound | KH [µM]
O=C1CCCN1CC#CC[S+]1CCCC1.[Cl-] | 0.069
C[S+](C)CC#CCN1CCCC1=O.[Cl-] | 0.011
C[N+](C)(C)CC#CCN1CCCC1=O.[I-] [OXOTREMORINE METHIODIDE] | 0.019
C[S+](C)CC#CCN1C(=O)CCC1=O.[Cl-] | 0.19

Tested on: not listed separately
Assay: In vitro nicotinic activity was measured on frog rectus abdominis
Format: functional, tissue-based, Rectus abdominis muscle
Settings: not given
Outline: (§1)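 Frog rectus abdominis in aerated Clark-Ringer solution pH 7.4 at 22 °C. Noncumulative concentration–response curves, 5 min exposure per concentration. Isotonic contractions recorded.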

Compound | EC50 [µM]
O=C1CCCN1CC#CC[S+]1CCCC1.[Cl-] | 5
C[S+](C)CC#CCN1CCCC1=O.[Cl-] | 29
O=C1CCC(=O)N1CC#CC[S+]1CCCC1.[Cl-] | 66.2
C[N+](C)(C)CCOC(N)=O.[Cl-] [CARBACHOL] | 3.8
C[S+](C)CC#CCN1C(=O)CCC1=O.[Cl-] | 2600

Tested on: not listed separately
Assay: Equipotent molar ratio (EPMR) was measured on frog rectus abdominis
Format: functional, Rectus abdominis muscle
Settings: not given
Outline: as §1

Compound | Ratio
C[S+](C)CC#CCN1CCCC1=O.[Cl-] | 8.1

Organism: Cavia porcellus
Assay: Dissociation constant of the drug-receptor complex was measured in guinea pig urinary bladder
Format: functional
Settings: not given

Compound | Kd [µM]
O=C1CCCN1CC#CC[S+]1CCCC1.[Cl-] | 1.1
C[S+](C)CC#CCN1CCCC1=O.[Cl-] | 1.3
O=C1CCC(=O)N1CC#CC[S+]1CCCC1.[Cl-] | 13.1
C[N+](C)(C)CC#CCN1CCCC1=O.[I-] [OXOTREMORINE METHIODIDE] | 4.3
C[S+](C)CC#CCN1C(=O)CCC1=O.[Cl-] | 5.9

Tested on: not listed separately
Assay: The equipotent molar ratio (EPMR) relative to oxotremorine on isolated guinea pig
Format: functional
Settings: in the assay text read “relative to carbachol” for “relative to oxotremorine”
Outline: (§2)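 Guinea pig ileum segments in Tyrode solution pH 7.4, 37 °C, with 0.3 mM hexamethonium. Isotonic contractions at 1 g tension. Cumulative concentration–response curves, concentration raised stepwise by a factor of 2.15. Means ± SE over tissues.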

Compound | Ratio
O=C1CCCN1CC#CC[S+]1CCCC1.[Cl-] | 2.1
C[S+](C)CC#CCN1CCCC1=O.[Cl-] | 0.24
O=C1CCC(=O)N1CC#CC[S+]1CCCC1.[Cl-] | 81
C[S+](C)CC#CCN1C(=O)CCC1=O.[Cl-] | 4.1

Molecular target: Muscarinic acetylcholine receptor
Assay: Binding affinity to Muscarinic acetylcholine receptor in rat cerebral cortex
Format: tissue-based
Settings: not given

Compound | IC50 [µM]
O=C1CCCN1CC#CC[S+]1CCCC1.[Cl-] | 0.31
C[S+](C)CC#CCN1CCCC1=O.[Cl-] | 0.8
O=C1CCC(=O)N1CC#CC[S+]1CCCC1.[Cl-] | 3.3
C[N+](C)(C)CC#CCN1CCCC1=O.[I-] [OXOTREMORINE METHIODIDE] | 1.2
C[S+](C)CC#CCN1C(=O)CCC1=O.[Cl-] | 5.4

Organism: Cavia porcellus
Assay: Dissociation constant of the drug-receptor complex was measured in guinea pig ileum
Format: functional
Settings: not given

Compound | Kd [µM]
O=C1CCCN1CC#CC[S+]1CCCC1.[Cl-] | 1.3
C[S+](C)CC#CCN1CCCC1=O.[Cl-] | 1.5
O=C1CCC(=O)N1CC#CC[S+]1CCCC1.[Cl-] | 7.5
C[N+](C)(C)CC#CCN1CCCC1=O.[I-] [OXOTREMORINE METHIODIDE] | 2.9
C[S+](C)CC#CCN1C(=O)CCC1=O.[Cl-] | 6.9

Organism: Cavia porcellus
Assay: Relative efficacy of compound was determined in guinea pig iluem
Format: functional
Settings: not given

Compound | Efficacy
O=C1CCCN1CC#CC[S+]1CCCC1.[Cl-] | 0.054
C[S+](C)CC#CCN1CCCC1=O.[Cl-] | 0.41
O=C1CCC(=O)N1CC#CC[S+]1CCCC1.[Cl-] | 0.0061
C[N+](C)(C)CCOC(N)=O.[Cl-] [CARBACHOL] | 1
C[N+](C)(C)CC#CCN1CCCC1=O.[I-] [OXOTREMORINE METHIODIDE] | 0.95
C[S+](C)CC#CCN1C(=O)CCC1=O.[Cl-] | 0.11

Molecular target: T1, Muscarinic acetylcholine receptor (Rattus norvegicus)
Assay: Low affinity dissociation constant to Muscarinic acetylcholine receptor in rat cerebral cortex
Format: tissue-based
Settings: not given

Compound | KL [µM]
O=C1CCCN1CC#CC[S+]1CCCC1.[Cl-] | 0.99
C[S+](C)CC#CCN1CCCC1=O.[Cl-] | 2.2
C[N+](C)(C)CC#CCN1CCCC1=O.[I-] [OXOTREMORINE METHIODIDE] | 5.4
C[S+](C)CC#CCN1C(=O)CCC1=O.[Cl-] | 12.7

Organism: Cavia porcellus
Assay: In vitro muscarinic activity was measured on isolated guinea pig ileum
Format: functional
Settings: not given
Outline: as §2

Compound | EC50 [µM]
O=C1CCCN1CC#CC[S+]1CCCC1.[Cl-] | 0.25
C[S+](C)CC#CCN1CCCC1=O.[Cl-] | 0.029
O=C1CCC(=O)N1CC#CC[S+]1CCCC1.[Cl-] | 7.9
C[N+](C)(C)CC#CCN1CCCC1=O.[I-] [OXOTREMORINE METHIODIDE] | 0.023
C[S+](C)CC#CCN1C(=O)CCC1=O.[Cl-] | 0.41

Organism: Cavia porcellus
Assay: Relative efficacy of compound was determined was determined in guinea pig bladder
Format: functional
Settings: not given

Compound | Efficacy
C[S+](C)CC#CCN1CCCC1=O.[Cl-] | 0.48

Organism: Cavia porcellus
Assay: Relative efficacy of compound was determined in guinea pig urinary bladder
Format: functional
Settings: not given

Compound | Efficacy
O=C1CCCN1CC#CC[S+]1CCCC1.[Cl-] | 0.057
C[N+](C)(C)CCOC(N)=O.[Cl-] [CARBACHOL] | 1
C[N+](C)(C)CC#CCN1CCCC1=O.[I-] [OXOTREMORINE METHIODIDE] | 0.88
C[S+](C)CC#CCN1C(=O)CCC1=O.[Cl-] | 0.15

Tested on: not listed separately
Assay: Equipotent molar ratio measured on frog rectus abdominis
Format: functional, Rectus abdominis muscle
Settings: not given
Outline: as §1

Compound | Ratio
O=C1CCCN1CC#CC[S+]1CCCC1.[Cl-] | 1.4
O=C1CCC(=O)N1CC#CC[S+]1CCCC1.[Cl-] | 18
C[N+](C)(C)CC#CCN1CCCC1=O.[I-] [OXOTREMORINE METHIODIDE] | 2.1
C[S+](C)CC#CCN1C(=O)CCC1=O.[Cl-] | 692

Tested on: not listed separately
Assay: (§3) Acute toxicity was measured in mice
Format: organism-based
Settings: mouse, in vivo
Outline: (§4)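 Male Swiss-Webster mice, 24-30 g. Drug dissolved in 0.9% NaCl, given iv in the tail. LD50 estimated by the up-and-down method, using six or more animals per determination. Mortality counted at 1 h.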

Compound | LD50 [µmol/kg]
O=C1CCCN1CC#CC[S+]1CCCC1.[Cl-] | 2.2
C[S+](C)CC#CCN1CCCC1=O.[Cl-] | 2.8
O=C1CCC(=O)N1CC#CC[S+]1CCCC1.[Cl-] | 3.5
C[N+](C)(C)CC#CCN1CCCC1=O.[I-] [OXOTREMORINE METHIODIDE] | 1
C[S+](C)CC#CCN1C(=O)CCC1=O.[Cl-] | 70

Molecular target: T1, Muscarinic acetylcholine receptor (Rattus norvegicus)
Assay: Percentage of high affinity sites was determined in rat cerebral cortex
Format: tissue-based
Settings: not given

Compound | Binding [%]
O=C1CCCN1CC#CC[S+]1CCCC1.[Cl-] | 37
C[S+](C)CC#CCN1CCCC1=O.[Cl-] | 28.4
C[N+](C)(C)CC#CCN1CCCC1=O.[I-] [OXOTREMORINE METHIODIDE] | 31.3
C[S+](C)CC#CCN1C(=O)CCC1=O.[Cl-] | 27.4

Tested on: Mus musculus
Assay: Sialalogic activity was measured in mice after intravenous administration
Format: functional
Settings: not given
Outline: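 Male Swiss-Webster mice (24–30 g). Drugs in 0.9% NaCl given iv in the tail. Salivation was scored by blotting the mouth onto absorbent tissue during the first 10 min. ED50 by the up-and-down method, six or more animals per determination.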

Compound | ED50 [µmol/kg]
O=C1CCCN1CC#CC[S+]1CCCC1.[Cl-] | 0.35
C[S+](C)CC#CCN1CCCC1=O.[Cl-] | 0.024
C[N+](C)(C)CCOC(N)=O.[Cl-] [CARBACHOL] | 0.083
C[N+](C)(C)CC#CCN1CCCC1=O.[I-] [OXOTREMORINE METHIODIDE] | 0.058
C[S+](C)CC#CCN1C(=O)CCC1=O.[Cl-] | 0.48

Tested on: not listed separately
Assay: Ratio of equipotent molar ratio (EPMR) of frog rectus to EPMR of guinea pig ileum
Format: functional
Settings: not given

Compound | Ratio
C[S+](C)CC#CCN1CCCC1=O.[Cl-] | 33.8

Tested on: not listed separately
Assay: as §3
Settings: mouse, in vivo
Outline: as §4

Compound | LD50 [µmol/kg]
C[N+](C)(C)CCOC(N)=O.[Cl-] [CARBACHOL] | 1.7

Tested on: not listed separately
Assay: The equipotent molar ratio (EPMR) relative to oxotremorine on isolated guinea urinary bladder
Format: functional
Settings: in the assay text read “relative to carbachol” for “relative to oxotremorine”
Outline: (§5)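 Guinea pig urinary bladder strips in Tyrode solution pH 7.4, 37 °C, containing 0.3 mM hexamethonium. Isotonic recording at 1 g tension. Cumulative concentration–response curves, concentration raised stepwise by a factor of 3.16.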

Compound | Ratio
O=C1CCCN1CC#CC[S+]1CCCC1.[Cl-] | 2.3
C[S+](C)CC#CCN1CCCC1=O.[Cl-] | 0.32
C[S+](C)CC#CCN1C(=O)CCC1=O.[Cl-] | 3.7

Organism: Cavia porcellus
Assay: In vitro muscarinic activity was measured on isolated guinea pig urinary bladder
Format: functional
Settings: not given
Outline: as §5

Compound | EC50 [µM]
O=C1CCCN1CC#CC[S+]1CCCC1.[Cl-] | 1.2
C[S+](C)CC#CCN1CCCC1=O.[Cl-] | 0.2
C[N+](C)(C)CC#CCN1CCCC1=O.[I-] [OXOTREMORINE METHIODIDE] | 0.37
C[S+](C)CC#CCN1C(=O)CCC1=O.[Cl-] | 1.7
